# In ChEMBL document CHEMBL1130749, “Inhibitors of the chymotrypsin-like activity of proteasome based on di- and tri-peptidyl alpha-keto aldehydes (glyoxals)” (Bioorg Med Chem Lett, 1998):
# Peptide text beside a SMILES is read from it. * marks the point of attachment. Cbz = O=C(OCc1ccccc1)*
# System: Proteasome
# Experiment: Inhibitory constant for the inactivation of the chymotrypsin like activity of proteasome from human red blood corpuscles was determined; NI means no inhibition; call rule not given here
# Type: subcellular
# In short: (§1)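 Proteasome isolated from human erythrocytes by a previously described procedure. Its chymotrypsin-like activity was followed by hydrolysis of the fluorogenic substrate Suc-Leu-Leu-Val-Tyr-NHMec. Inhibition was treated as slow-binding, with a fast EI complex forming first and then isomerising to a tight EI*. Ki* was obtained from the final steady-state rates using a rearranged competitive-inhibition equation.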
row,Ki,SMILES
1,Not Active,CC(=O)N[C@@H](C(=O)N[C@@H](CC(C)C)C(=O)N[C@@H](CCCCN)C(=O)C=O)C(C)C
2,Not Active,CC(=O)N[C@@H](CCCN=C(N)N)C(=O)N[C@@H](CCCN=C(N)N)C(=O)C=O
3,Not Active,O=CC(=O)[C@H](Cc1ccccc1)NC(=O)[C@@H]1CCCN1C(=O)OCc1ccccc1

# Biological target: Proteasome
# Experiment: Inhibitory constant for the inactivation of the chymotrypsin like activity of proteasome from human red blood corpuscles was determined
# Type: subcellular
# In short: as §1
row,SMILES,Ki [nM]
1,CC(C)C[C@H](NC(=O)[C@H](C)NC(=O)OCc1ccccc1)C(=O)C=O,3860
2,C[C@H](NC(=O)OCc1ccccc1)C(=O)N[C@@H](Cc1ccccc1)C(=O)C=O,9200
3,CC(C)[C@H](NC(=O)OCc1ccccc1)C(=O)N[C@@H](Cc1ccccc1)C(=O)C=O,2050
4,CC(C)C[C@H](NC(=O)OCc1ccccc1)C(=O)N[C@@H](Cc1ccccc1)C(=O)C=O,1400

# Further lines, results first:
row,Ki [nM],SMILES
1,3.1,CC(C)C[C@H](NC(=O)[C@@H](CC(C)C)NC(=O)OCc1ccccc1)C(=O)N[C@@H](Cc1ccc(O)cc1)C(=O)C=O
2,3.7,CC(C)C[C@H](NC(=O)[C@H](CC(C)C)NC(=O)[C@@H](CC(C)C)NC(=O)c1ccccc1)C(=O)C=O
3,4,CC(C)C[C@@H](C=O)NC(=O)[C@H](CC(C)C)NC(=O)[C@H](CC(C)C)NC(=O)OCc1ccccc1 [MG-132] (Cbz-Leu-Leu-Leu-aldehyde)
